Sampled rows, rich in hits. Any-hit rate of the full collection: about 3.6%.
NR3A LBD binder – modulates the human NR3A ligand-binding domain; NR3A LBD differential scanning fluorimetry, Tm shift; 0% = protein alone, 100% = glycine-bound protein; Tm shift relative to glycine control, % at 25 µM; 340,000 compounds, 2.5% hits;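 active = melting temperature shift of at least 10% of the positive control shift, at one fixed dose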
FID counter – displaces DNA intercalator in HCV helicase counter-screen | 290,000 compounds, 0.17% hits | inhibition, % at 7.9 µM | DNA fluorescent intercalator displacement, fluorescence; in the data active = inhibition above about 37%;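 also: higher means more ethidium bromide displaced from hairpin DNA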
ZTA DNA inh – blocks Epstein-Barr virus ZTA, an EBNA-1 counter-screen; 320,000 compounds, 0.15% hits; AID 2234; ZTA-DNA binding, fluorescence polarization; inhibition, % at 11 µM; in the data active = inhibition above about 33%
Target sequence (P03206 whole entry, looked up): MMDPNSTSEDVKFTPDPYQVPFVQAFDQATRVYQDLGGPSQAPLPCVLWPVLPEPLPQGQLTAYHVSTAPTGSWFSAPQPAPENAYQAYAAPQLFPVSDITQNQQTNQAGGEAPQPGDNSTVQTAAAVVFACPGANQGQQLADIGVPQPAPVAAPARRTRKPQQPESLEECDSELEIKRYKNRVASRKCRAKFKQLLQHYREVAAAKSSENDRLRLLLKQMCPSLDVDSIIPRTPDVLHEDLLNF
EBNA-1 inhibitor – blocks EBNA-1 binding to DNA | EBNA-1 DNA binding, fluorescence polarization | inhibition, % at 14.8 µM | 300,000 compounds, 0.34% hits | AID 1950; in the data active = inhibition above about 28%
FGF22 binding – FGF22 (human) thermal shift binding; recombinant FGF22 thermal shift, SYPRO orange fluorescence; percent of sucrose octasulfate shift, DMSO zero; activity (Tm shift, normalised), % at 9.99 µM; 340,000 compounds, 1.5% hits;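 active = mean Tm shift, scaled 0 neutral to 100 positive control, at about 1.3% or above, every replicate too, limit read from the data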
Target sequence (Q9HCT0 whole entry, looked up): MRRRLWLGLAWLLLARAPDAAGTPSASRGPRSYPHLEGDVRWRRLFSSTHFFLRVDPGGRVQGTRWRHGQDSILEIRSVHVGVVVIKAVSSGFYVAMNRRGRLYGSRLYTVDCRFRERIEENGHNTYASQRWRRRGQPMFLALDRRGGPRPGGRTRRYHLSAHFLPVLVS
NS3 helicase inh – blocks Hepatitis C virus NS3 helicase unwinding | inhibition, % at 10.9 µM | 290,000 compounds, 0.56% hits | AID 1800 | NS3 helicase DNA unwinding, Cy5 molecular beacon fluorescence;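 active = inhibition above the mean of all tested compounds plus 3 SD, set per campaign, cut at about 35% in these data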
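System: HCV NS3 helicase fragment; control set: DMSO and thioflavine S; technique: Cy5 fluorescence at 0 and 60 min, beacon hairpin quenching; reagent: beacon DNA duplex substrate plus ATP; replicates: singlicate; schedule: 1 h reaction at 25 °C, ATP-initiated; medium: MOPS buffer pH 6.5 with MgCl2, DTT, Tween20, BSA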
Hits are given with their value; . = inactive; / = not tested or not shown.

SMILES	NR3A LBD binder	FID counter	ZTA DNA inh	EBNA-1 inhibitor	FGF22 binding	NS3 helicase inh
O=C(Cc1ccccc1)Nc1cc(Cl)ccc1Sc1ccccc1	.	.	.	.	/	.
COc1cccc(-c2noc(C(C)n3nc(C)c([N+](=O)[O-])c3C)n2)c1 (stereo not given)	13.8	.	.	.	/	.
Cc1ccc(C)c(C(=O)NCCN(C)C)c1	.	.	.	.	/	.
Cc1ccsc1/C=N/Nc1nc2ccccc2s1	24	.	.	.	/	.
N#Cc1c(NC(=O)C2CC(c3ccccc3Cl)=NO2)sc2c1CCC2 (stereo not given)	.	.	.	.	/	.
COc1ccc(NC(=O)O[C@H]2[C@H](OC(=O)Nc3ccc4c(c3)OCO4)[C@H](OC(=O)Nc3ccc4c(c3)OCO4)[C@@H](OC)O[C@@H]2CO)cc1	/	/	/	/	.	/
CCCCCCC1C(C#N)=C(N)OC2=C1C(=O)CC(C)(C)C2 (stereo not given)	44	.	.	.	.	.
Oc1ccc(C[C@H]2CNC(=S)N2CC2CCCN2C[C@H](Cc2ccccc2)N2C[C@H](Cc3ccc(O)cc3)N(CCc3ccccc3)C2=S)cc1 (stereo not given in full)	31	/	/	/	.	/
CC(C)(C)C(=O)NC(NC(=S)Nc1sc2c(c1C#N)CCCC2)C(Cl)(Cl)Cl (stereo not given)	16	.	.	.	/	.
CC(NC(=O)COc1ccc(N(C)S(=O)(=O)c2ccccc2)cc1)c1ccccc1 (stereo not given)	.	.	.	.	43.0	.
CC(C)c1cn(CC[C@@H]2CC[C@H](NS(=O)(=O)c3ccc(Cl)cc3)[C@@H](CO)O2)nn1	/	/	/	/	.	/
Cc1nn(-c2ccc(F)cc2)c2sc(C(=O)N3CCCCCC3)cc12	.	.	.	.	/	.
COc1cccc(C(=O)Nc2ccc3ccccc3c2)c1	30	.	.	.	.	.
C=CCN(C(=O)CCC(=O)Nc1cc(C)on1)C(C(=O)NC(C)(C)C)c1cccc(OC)c1OC (stereo not given)	401.4	.	.	.	/	.
CCOC(=O)c1cc(CN2CCOCC2)oc1-c1ccccc1	10	.	.	.	/	.
COc1cc(NC(=O)Nc2cccc([N+](=O)[O-])c2)cc(OC)c1	29	.	.	.	.	.
CCOC(=O)c1cc(CC)sc1NC(=O)c1ccc2c(c1)OCCO2	.	.	.	.	/	.
CN1CCN(C(=O)C[C@@H]2C[C@@H]3c4cc(NC(=O)Nc5ccc(C(F)(F)F)cc5)ccc4O[C@@H]3[C@H](CO)O2)CC1	/	/	/	/	.	/
CSc1cccc(CN2CCCC(CNC(=O)c3ccc(F)cc3)C2)c1 (stereo not given)	.	.	.	.	.	.
COc1ccc2nc(SCC(=O)NCc3ccccc3)[nH]c2c1	.	.	/	/	.	.
Cc1ccc(C(=O)Nc2cccc([N+](=O)[O-])c2)cc1S(=O)(=O)Nc1cccc(C(=O)O)c1	.	.	.	.	.	.
O=[N+]([O-])c1cc(CN2CCOCC2)c2cccnc2c1O	.	.	/	/	/	.
O=C1CCC(=O)N1N1C(=O)C2C3c4ccccc4C(c4ccccc43)C2C1=O (stereo not given)	.	.	.	.	43	.
Cc1ccc(S(=O)(=O)Oc2ccc(/C=N/N=C3/NC(=O)C(CC(=O)O)S3)cc2)cc1 (stereo not given)	.	/	/	/	.	/
C[C@@H]1CN([C@@H](C)CO)C(=O)c2cc(NC(=O)CCC(F)(F)F)ccc2O[C@@H](C)CCCCO[C@H]1CN(C)S(=O)(=O)c1ccc(F)cc1	/	/	/	/	.	/
O=C(Nc1cc(S(=O)(=O)N2CCCCC2)ccc1O)c1ccccc1NS(=O)(=O)c1ccc(F)c(F)c1	28	.	.	.	.	.
CS(=O)(=O)c1ccc2nc(NC(=O)Nc3ccccc3F)sc2c1	.	.	.	.	.	.

Bioassay records (PubChem BioAssay)
